# Experimental data: ChEMBL document CHEMBL4138050, “Discovery of selective cystathionine β-synthase inhibitors by high-throughput screening with a fluorescent thiol probe” (Medchemcomm, 2017)
# Activity calls are given as the source filed them. The rule behind the calls is not given here.
# System: HT-29
# Assay: Antiproliferative activity against human HT-29 cells assessed as decrease in cell viability after 24 hrs by CCK8 assay
# Type: functional, cell-based
# Settings: HT-29, 24 h
# Procedure, shortened: (§1)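 Viability of HT29 colon cancer cells and of NCM356 normal colon mucosal epithelial cells was measured across a concentration range and expressed relative to the control group. IC50 was taken from the dose–response curve. For HT29, values are means ± SD with n = 6.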
row,Structure (SMILES),IC50
1,C[C@@H]1O[C@@H](Oc2c(-c3ccc(O)cc3)oc3cc(O)cc(O)c3c2=O)[C@H](OC(=O)/C=C\c2ccc(O)cc2)[C@H](O)[C@H]1OC(=O)/C=C\c1ccc(O)cc1,1.5 to 13.5 µM
2,COc1ccc(-c2cc(=O)c3c(O)cc(O)c(-c4cc(-c5cc(=O)c6c(O)cc(O)cc6o5)ccc4O)c3o2)cc1 [PODOCARPUSFLAVONE A],7.9 µM
3,O=c1cc(-c2ccc(O)cc2)oc2c(-c3c(O)cc(O)c4c(=O)cc(-c5ccc(O)cc5)oc34)c(O)cc(O)c12 [CUPRESSUFLAVONE],≥ 50 µM
4,COc1ccc([C@H]2Oc3cc(O)cc(O)c3C(=O)[C@@H]2[C@H]2C(=O)c3c(O)cc(O)cc3O[C@@H]2c2ccc(O)cc2)cc1 [SIKOKIANIN C],1.5 µM
5,NOCC(=O)O [CARBOXYMETHOXYLAMINE],140 µM

# System: not listed separately
# Assay: Antiproliferative activity against human NCM356 cells assessed as decrease in cell viability after 24 hrs by CCK8 assay
# Type: cell-based
# Settings: not given
# Procedure, shortened: as §1
row,Structure (SMILES),IC50
1,COc1ccc(-c2cc(=O)c3c(O)cc(O)c(-c4cc(-c5cc(=O)c6c(O)cc(O)cc6o5)ccc4O)c3o2)cc1 [PODOCARPUSFLAVONE A],36 µM
2,COc1ccc([C@H]2Oc3cc(O)cc(O)c3C(=O)[C@@H]2[C@H]2C(=O)c3c(O)cc(O)cc3O[C@@H]2c2ccc(O)cc2)cc1 [SIKOKIANIN C],19 µM
3,NOCC(=O)O [CARBOXYMETHOXYLAMINE],800 µM

# System: not listed separately
# Assay: Selectivity index, ratio of IC50 for human NCM356 cells to IC50 for human HT-29 cells
# Type: toxicity
# Settings: NCM356 cells versus HT-29 cells
row,Structure (SMILES),selectivity ratio
1,COc1ccc(-c2cc(=O)c3c(O)cc(O)c(-c4cc(-c5cc(=O)c6c(O)cc(O)cc6o5)ccc4O)c3o2)cc1 [PODOCARPUSFLAVONE A],5
2,COc1ccc([C@H]2Oc3cc(O)cc(O)c3C(=O)[C@@H]2[C@H]2C(=O)c3c(O)cc(O)cc3O[C@@H]2c2ccc(O)cc2)cc1 [SIKOKIANIN C],10

# Species on record: Homo sapiens
# Assay: Selectivity ratio of IC50 for N-terminal His-tagged CSE extracted from human HepG2 cells expressed in Escherichia coli BL21 (DE3) using cysteine as substrate assessed as decrease in H2S production to IC50 for full-length GST-fused human CBS using cysteine/homocysteine as substrate assessed as decrease in H2S production
# Settings: not given
row,Structure (SMILES),Ratio IC50
1,O=C(CCCCCCCCc1ccccc1)c1c(O)cc(O)cc1O,> 10
2,Oc1cc(O)cc(CCC/C=C\CCCCCCCCCc2cc(O)cc(O)c2)c1,> 10
3,Cc1cc(O)c2c(=O)c3c(O)cc(O)c4c5c(O)cc(O)c6c(=O)c7c(O)cc(C)c8c1c2c(c34)c(c78)c65 [HYPERICIN],> 10

# Molecular target: T1, Cystathionine gamma-lyase (Homo sapiens, UniProt P32929)
# Assay: Inhibition of N-terminal His-tagged CSE extracted from human HepG2 cells expressed in Escherichia coli BL21 (DE3) using methylcysteine as substrate measured for 10 mins by CPM probe-based fluorescence assay
# Settings: not given
# Procedure, shortened: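 Methanethiol release by purified human CSE was monitored continuously with 10 mM methylcysteine as substrate in 50 mM HEPES, pH 7.4. Thiol was trapped by the CPM fluorescent probe and read at 460 nm (excitation 400 nm). IC50 was taken from the dose–response curve.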
# T1 sequence (P32929 whole entry): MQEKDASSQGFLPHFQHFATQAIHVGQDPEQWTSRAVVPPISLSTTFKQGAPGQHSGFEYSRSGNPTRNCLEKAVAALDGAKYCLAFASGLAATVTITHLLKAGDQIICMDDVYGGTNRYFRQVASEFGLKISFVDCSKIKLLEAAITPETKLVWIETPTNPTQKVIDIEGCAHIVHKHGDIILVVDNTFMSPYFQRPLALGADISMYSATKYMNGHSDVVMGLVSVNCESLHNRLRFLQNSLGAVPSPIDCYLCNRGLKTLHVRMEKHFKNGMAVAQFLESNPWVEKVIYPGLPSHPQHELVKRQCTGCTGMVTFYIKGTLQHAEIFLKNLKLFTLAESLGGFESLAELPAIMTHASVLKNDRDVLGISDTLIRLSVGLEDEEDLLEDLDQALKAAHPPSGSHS
row,Structure (SMILES),IC50
1,NOCC(=O)O [CARBOXYMETHOXYLAMINE],0.57 µM

# Molecular target: T1, Cystathionine gamma-lyase
# Assay: Inhibition of N-terminal His-tagged CSE extracted from human HepG2 cells expressed in Escherichia coli BL21 (DE3) using cysteine as substrate assessed as decrease in H2S production preincubated for 3 mins in presence of lead nitrate followed by cysteine addition
# Settings: not given
# Procedure, shortened: (§2)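 The H2S-producing activity of the purified human enzyme was measured with cysteine and homocysteine as substrates in 50 mM HEPES, pH 7.4, with 0.4 mM lead nitrate (lead sulfide read-out).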
Structure (SMILES),IC50,inhibition
C[C@@H]1O[C@@H](Oc2c(-c3ccc(O)cc3)oc3cc(O)cc(O)c3c2=O)[C@H](OC(=O)/C=C\c2ccc(O)cc2)[C@H](O)[C@H]1OC(=O)/C=C\c1ccc(O)cc1,> 400 µM,–
COc1ccc(-c2cc(=O)c3c(O)cc(O)c(-c4cc(-c5cc(=O)c6c(O)cc(O)cc6o5)ccc4O)c3o2)cc1 [PODOCARPUSFLAVONE A],> 400 µM,–
O=c1cc(-c2ccc(O)cc2)oc2c(-c3c(O)cc(O)c4c(=O)cc(-c5ccc(O)cc5)oc34)c(O)cc(O)c12 [CUPRESSUFLAVONE],> 400 µM,–
COc1ccc([C@H]2Oc3cc(O)cc(O)c3C(=O)[C@@H]2[C@H]2C(=O)c3c(O)cc(O)cc3O[C@@H]2c2ccc(O)cc2)cc1 [SIKOKIANIN C],> 400 µM,–
NOCC(=O)O [CARBOXYMETHOXYLAMINE],4 µM,–
O=c1c(O)c(-c2cc(O)c(O)c(O)c2)oc2cc(O)cc(O)c12 [MYRICETIN],–,Active
Oc1ccc(-c2oc3cc(O)cc4c3c2-c2cc(O)cc3c2[C@H](c2cc(O)cc5c2[C@@H]4[C@H](c2ccc(O)cc2)O5)[C@@H](c2ccc(O)cc2)O3)cc1,–,Active

# Molecular target: T2, Cystathionine beta-synthase (Homo sapiens) (UniProt P35520)
# T2 sequence (whole entry): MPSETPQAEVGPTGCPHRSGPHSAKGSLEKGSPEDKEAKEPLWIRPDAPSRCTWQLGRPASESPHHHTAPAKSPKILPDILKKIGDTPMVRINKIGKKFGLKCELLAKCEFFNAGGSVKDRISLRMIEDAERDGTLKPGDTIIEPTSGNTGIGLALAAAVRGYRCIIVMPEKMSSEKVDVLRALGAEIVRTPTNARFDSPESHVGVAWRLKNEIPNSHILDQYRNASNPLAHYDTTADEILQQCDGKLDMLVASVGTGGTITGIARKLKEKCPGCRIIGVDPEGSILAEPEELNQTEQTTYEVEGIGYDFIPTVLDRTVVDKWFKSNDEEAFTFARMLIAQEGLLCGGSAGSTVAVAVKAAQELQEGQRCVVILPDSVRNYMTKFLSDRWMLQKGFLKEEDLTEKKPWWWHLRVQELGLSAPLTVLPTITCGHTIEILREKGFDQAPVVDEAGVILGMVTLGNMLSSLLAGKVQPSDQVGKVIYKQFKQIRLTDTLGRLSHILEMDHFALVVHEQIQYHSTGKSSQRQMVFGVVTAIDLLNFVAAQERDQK
# Assay: Reversible inhibition of full-length GST-fused human CBS using cysteine/homocysteine as substrate assessed as decrease in H2S production at 100 uM preincubated for 1 hr followed by ultrafiltration for 5 times
# Settings: not given
row,Structure (SMILES),inhibition
1,O=C(CCCCCCCCc1ccccc1)c1c(O)cc(O)cc1O,Active
2,C[C@@H]1O[C@@H](Oc2c(-c3ccc(O)cc3)oc3cc(O)cc(O)c3c2=O)[C@H](OC(=O)/C=C\c2ccc(O)cc2)[C@H](O)[C@H]1OC(=O)/C=C\c1ccc(O)cc1,Active
3,COc1ccc(-c2cc(=O)c3c(O)cc(O)c(-c4cc(-c5cc(=O)c6c(O)cc(O)cc6o5)ccc4O)c3o2)cc1 [PODOCARPUSFLAVONE A],Active
4,Oc1cc(O)cc(CCC/C=C\CCCCCCCCCc2cc(O)cc(O)c2)c1,Active
5,O=c1cc(-c2ccc(O)cc2)oc2c(-c3c(O)cc(O)c4c(=O)cc(-c5ccc(O)cc5)oc34)c(O)cc(O)c12 [CUPRESSUFLAVONE],Active
6,COc1ccc([C@H]2Oc3cc(O)cc(O)c3C(=O)[C@@H]2[C@H]2C(=O)c3c(O)cc(O)cc3O[C@@H]2c2ccc(O)cc2)cc1 [SIKOKIANIN C],Active
7,Cc1cc(O)c2c(=O)c3c(O)cc(O)c4c5c(O)cc(O)c6c(=O)c7c(O)cc(C)c8c1c2c(c34)c(c78)c65 [HYPERICIN],Active
8,O=c1c(O)c(-c2cc(O)c(O)c(O)c2)oc2cc(O)cc(O)c12 [MYRICETIN],Active
9,Oc1ccc(-c2oc3cc(O)cc4c3c2-c2cc(O)cc3c2[C@H](c2cc(O)cc5c2[C@@H]4[C@H](c2ccc(O)cc2)O5)[C@@H](c2ccc(O)cc2)O3)cc1,Active

# Molecular target: T3, Cystathionine beta-synthase (Homo sapiens, UniProt P35520)
# T3 sequence (P35520 whole entry): T2 sequence (whole entry)
# Assay: Inhibition of full-length GST-fused human CBS using cysteine/homocysteine as substrate assessed as decrease in H2S production preincubated for 3 mins in presence of homocysteine and lead nitrate followed by cysteine addition
# Settings: not given
# Procedure, shortened: as §2
row,Structure (SMILES),IC50
1,O=C(CCCCCCCCc1ccccc1)c1c(O)cc(O)cc1O,8.1 µM
2,C[C@@H]1O[C@@H](Oc2c(-c3ccc(O)cc3)oc3cc(O)cc(O)c3c2=O)[C@H](OC(=O)/C=C\c2ccc(O)cc2)[C@H](O)[C@H]1OC(=O)/C=C\c1ccc(O)cc1,6.2 µM
3,COc1ccc(-c2cc(=O)c3c(O)cc(O)c(-c4cc(-c5cc(=O)c6c(O)cc(O)cc6o5)ccc4O)c3o2)cc1 [PODOCARPUSFLAVONE A],8.9 µM
4,Oc1cc(O)cc(CCC/C=C\CCCCCCCCCc2cc(O)cc(O)c2)c1,7.4 µM
5,O=c1cc(-c2ccc(O)cc2)oc2c(-c3c(O)cc(O)c4c(=O)cc(-c5ccc(O)cc5)oc34)c(O)cc(O)c12 [CUPRESSUFLAVONE],11.5 µM
6,COc1ccc([C@H]2Oc3cc(O)cc(O)c3C(=O)[C@@H]2[C@H]2C(=O)c3c(O)cc(O)cc3O[C@@H]2c2ccc(O)cc2)cc1 [SIKOKIANIN C],9.2 µM
7,Cc1cc(O)c2c(=O)c3c(O)cc(O)c4c5c(O)cc(O)c6c(=O)c7c(O)cc(C)c8c1c2c(c34)c(c78)c65 [HYPERICIN],3.1 µM
8,NOCC(=O)O [CARBOXYMETHOXYLAMINE],4 µM
9,O=c1c(O)c(-c2cc(O)c(O)c(O)c2)oc2cc(O)cc(O)c12 [MYRICETIN],18.8 µM
10,Oc1ccc(-c2oc3cc(O)cc4c3c2-c2cc(O)cc3c2[C@H](c2cc(O)cc5c2[C@@H]4[C@H](c2ccc(O)cc2)O5)[C@@H](c2ccc(O)cc2)O3)cc1,5.9 µM

# Molecular target: T3, Cystathionine beta-synthase
# Assay: Inhibition of full-length GST-fused human CBS using methylcysteine as substrate measured for 10 mins by CPM probe-based fluorescence assay
# Settings: not given
# Procedure, shortened: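 Enzyme source: full-length wild-type hCBS, 2 μg per reaction. Substrate: 10 mM methylcysteine. Buffer: 50 mM HEPES, pH 7.4, with 15 μM CPM thiol probe. Read-out: CH3SH release, followed as fluorescence at 460 nm (excitation 400 nm) over 600 s. Screening positive control: 100 μM AOAA. Secondary screen: compounds at 50 μM.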
row,Structure (SMILES),IC50
1,NOCC(=O)O [CARBOXYMETHOXYLAMINE],1 µM
